{
  "source": "ChEMBL document CHEMBL2346664",
  "about": "“Synthesis, characterization and in vitro anticancer evaluation of novel 1,2,4-triazolin-3-one derivatives” (2013)",
  "assay_type_in_all_cases": "functional",
  "key": {"PC-3": {"system": "PC-3", "test": "Growth inhibition of human PC3 cells assessed as cell growth at 10 '-7 M after 48 hrs by sulforhodamine B assay", "settings": "PC-3, 48 h, read-out: Activity"}, "OVCAR-5": {"system": "OVCAR-5", "test": "Growth inhibition of human OVCAR5 cells assessed as growth inhibition at 10 uM after 48 hrs by sulforhodamine B assay", "settings": "OVCAR-5, 48 h, read-out: GI"}, "SF-295 [1]": {"system": "SF-295", "test": "Growth inhibition of human SF295 cells assessed as cell growth at 10 '-4 M after 48 hrs by sulforhodamine B assay", "settings": "SF-295, 48 h, read-out: Activity"}, "MCF7": {"system": "MCF7", "test": "Growth inhibition of human MCF7 cells assessed as growth inhibition at 10 uM after 48 hrs by sulforhodamine B assay", "settings": "MCF7, 48 h, read-out: GI"}, "A498": {"system": "A498", "test": "Growth inhibition of human A498 cells assessed as cell growth at 10 '-4 M after 48 hrs by sulforhodamine B assay", "settings": "A498, 48 h, read-out: Activity", "summary_of_the_method": "(§1)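 Percent growth at each of the five concentrations of the 48 h continuous-exposure NCI SRB screen. Drug stocks were in DMSO at 400× the top final concentration and diluted in medium with gentamicin. Growth was calculated as [(Ti-Tz)/(C-Tz)]×100 when Ti ≥ Tz, or [(Ti-Tz)/Tz]×100 when Ti < Tz. Tz plates were fixed at drug addition; untreated wells served as control. Absorbance was read at 515 nm.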"}, "KM12": {"system": "KM12", "test": "Growth inhibition of human KM12 cells assessed as cell growth at 10 '-8 M after 48 hrs by sulforhodamine B assay", "settings": "KM12, 48 h, read-out: Activity"}, "K562": {"system": "K562", "test": "Growth inhibition of human K562 cells assessed as growth inhibition at 10 uM after 48 hrs by sulforhodamine B assay", "settings": "K562, 48 h, read-out: GI"}, "SF-295 [2]": {"system": "SF-295", "test": "Growth inhibition of human SF295 cells assessed as cell growth at 10 '-5 M after 48 hrs by sulforhodamine B assay", "settings": "SF-295, 48 h, read-out: Activity"}, "DU-145 [3]": {"system": "DU-145", "test": "Growth inhibition of human DU145 cells assessed as cell growth at 10 '-8 M after 48 hrs by sulforhodamine B assay", "settings": "DU-145, 48 h, read-out: Activity"}, "ACHN [4]": {"system": "ACHN", "test": "Growth inhibition of human ACHN cells assessed as cell growth at 10 '-7 M after 48 hrs by sulforhodamine B assay", "settings": "read-out: Activity", "summary_of_the_method": "as §1"}, "HT-29 [5]": {"system": "HT-29", "test": "Growth inhibition of human HT-29 cells assessed as cell growth at 10 '-8 M after 48 hrs by sulforhodamine B assay", "settings": "HT-29, 48 h, read-out: Activity"}, "SN12C": {"system": "SN12C", "test": "Growth inhibition of human SN12C cells assessed as cell growth at 10 '-4 M after 48 hrs by sulforhodamine B assay", "settings": "read-out: Activity"}, "LOX IMVI": {"system": "LOX IMVI", "test": "Growth inhibition of human LOXIMVI cells after 48 hrs by sulforhodamine B assay", "summary_of_the_method": "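NCI 60-cell-line five-dose screen. Cells were plated at 5,000–40,000/well by doubling time and grown 24 h at 37 °C, 5% CO2. Time-zero plates were TCA-fixed. Drug from DMSO stock was tested at 0.01, 0.1, 1, 10 and 100 µM final for 48 h continuous exposure. Read-out was SRB at 515 nm. GI50 is the concentration giving 50% reduction in net protein increase versus untreated control.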"}, "UACC-257 [6]": {"system": "UACC-257", "test": "Growth inhibition of human UACC257 cells assessed as cell growth at 10 '-6 M after 48 hrs by sulforhodamine B assay", "settings": "UACC-257, 48 h, read-out: Activity"}, "UACC-257 [7]": {"system": "UACC-257", "test": "Growth inhibition of human UACC257 cells assessed as growth inhibition at 10 uM after 48 hrs by sulforhodamine B assay", "settings": "UACC-257, 48 h, read-out: GI"}, "[8]": {"test": "Growth inhibition of human NCI-ADR-RES cells assessed as cell growth at 10 '-6 M after 48 hrs by sulforhodamine B assay", "settings": "read-out: Activity"}, "HOP-92": {"system": "HOP-92", "test": "Growth inhibition of human HOP92 cells assessed as cell growth at 10 '-5 M after 48 hrs by sulforhodamine B assay", "settings": "HOP-92, 48 h, read-out: Activity"}, "RXF 393": {"system": "RXF 393", "test": "Growth inhibition of human RXF393 cells assessed as cell growth at 10 '-5 M after 48 hrs by sulforhodamine B assay", "settings": "RXF 393, 48 h, read-out: Activity"}, "CAKI-1": {"system": "CAKI-1", "test": "Growth inhibition of human CAKI-1 cells assessed as growth inhibition at 10 uM after 48 hrs by sulforhodamine B assay", "settings": "CAKI-1, 48 h, read-out: GI", "summary_of_the_method": "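Percent growth inhibition from the single 10^-5 M NCI-60 screen, reported as 100 minus growth percent. Growth percent was measured after 48 h drug exposure at 37 °C, 5% CO2, using TCA fixation, SRB staining and absorbance at 515 nm, against untreated controls and time-zero plates.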"}, "UACC-62": {"system": "UACC-62", "test": "Growth inhibition of human UACC62 cells assessed as cell growth at 10 '-6 M after 48 hrs by sulforhodamine B assay", "settings": "UACC-62, 48 h, read-out: Activity"}, "U-251": {"system": "U-251", "test": "Growth inhibition of human U251 cells assessed as cell growth at 10 '-7 M after 48 hrs by sulforhodamine B assay", "settings": "U-251, 48 h, read-out: Activity"}, "HT-29 [9]": {"system": "HT-29", "test": "Growth inhibition of human HT-29 cells assessed as cell growth at 10 '-6 M after 48 hrs by sulforhodamine B assay", "settings": "HT-29, 48 h, read-out: Activity"}, "SW-620": {"system": "SW-620", "test": "Growth inhibition of human SW620 cells assessed as cell growth at 10 '-6 M after 48 hrs by sulforhodamine B assay", "settings": "SW-620, 48 h, read-out: Activity"}, "DU-145 [10]": {"system": "DU-145", "test": "Growth inhibition of human DU145 cells assessed as cell growth at 10 '-6 M after 48 hrs by sulforhodamine B assay", "settings": "DU-145, 48 h, read-out: Activity"}, "[11]": {"test": "Growth inhibition of human HCC2998 cells assessed as cell growth at 10 '-8 M after 48 hrs by sulforhodamine B assay", "settings": "HCC 2998, 48 h, read-out: Activity"}, "SK-OV-3": {"system": "SK-OV-3", "test": "Growth inhibition of human SKOV3 cells assessed as cell growth at 10 '-4 M after 48 hrs by sulforhodamine B assay", "settings": "SK-OV-3, 48 h, read-out: Activity"}, "HL-60(TB)": {"system": "HL-60(TB)", "test": "Growth inhibition of human HL-60(TB) cells assessed as cell growth at 10 '-5 M after 48 hrs by sulforhodamine B assay", "settings": "HL-60, 48 h, read-out: Activity", "summary_of_the_method": "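Five-dose NCI protocol with final concentrations of 0.01–100 µM and drug diluted from a DMSO stock (400× the top concentration) in medium with gentamicin. Cells were pre-incubated 24 h, then exposed 48 h at 37 °C. Suspension cells were fixed with 16% final TCA, SRB-stained and read at 515 nm. Percentage growth at each level was [(Ti−Tz)/(C−Tz)]×100, or [(Ti−Tz)/Tz]×100 when Ti < Tz.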"}, "ACHN [12]": {"system": "ACHN", "test": "Growth inhibition of human ACHN cells assessed as cell growth at 10 '-5 M after 48 hrs by sulforhodamine B assay", "settings": "read-out: Activity", "summary_of_the_method": "as §1"}, "HCT-116": {"system": "HCT-116", "test": "Growth inhibition of human HCT116 cells assessed as cell growth at 10 '-6 M after 48 hrs by sulforhodamine B assay", "settings": "HCT-116, 48 h, read-out: Activity"}},
  "data": [
    {"smiles": "Cc1cc(=O)oc2cc(OCCn3c(C)nn(-c4ccc(Cl)cc4)c3=O)ccc12", "values": [
      {"measurement": "growth at 0.1 µM", "setting": "PC-3", "value": 90, "unit": "%"},
      {"measurement": "inhibition of growth at 10 µM", "setting": "OVCAR-5", "value": 61.2, "unit": "%"},
      {"measurement": "growth at 100 µM", "setting": "SF-295 [1]", "value": 16, "unit": "%"},
      {"measurement": "inhibition of growth at 10 µM", "setting": "MCF7", "value": 84.2, "unit": "%"},
      {"measurement": "growth at 100 µM", "setting": "A498", "value": -8, "unit": "%"},
      {"measurement": "growth at 0.01 µM", "setting": "KM12", "value": 104, "unit": "%"},
      {"measurement": "inhibition of growth at 10 µM", "setting": "K562", "value": 83.7, "unit": "%"},
      {"measurement": "growth at 10 µM", "setting": "SF-295 [2]", "value": 39, "unit": "%"},
      {"measurement": "growth at 0.01 µM", "setting": "DU-145 [3]", "value": 111, "unit": "%"},
      {"measurement": "growth at 0.1 µM", "setting": "ACHN [4]", "value": 106, "unit": "%"},
      {"measurement": "growth at 0.01 µM", "setting": "HT-29 [5]", "value": 104, "unit": "%"},
      {"measurement": "growth at 100 µM", "setting": "SN12C", "value": 37, "unit": "%"},
      {"measurement": "GI50", "setting": "LOX IMVI", "value": 4.83, "unit": "µM"},
      {"measurement": "TGI", "setting": "LOX IMVI", "value": "> 1", "unit": "µM"},
      {"measurement": "CC50", "setting": "LOX IMVI; read-out: LD50 (the source's name)", "value": "> 1", "unit": "µM"},
      {"measurement": "growth at 1 µM", "setting": "UACC-257 [6]", "value": 96, "unit": "%"},
      {"measurement": "inhibition of growth at 10 µM", "setting": "UACC-257 [7]", "value": 77.5, "unit": "%"},
      {"measurement": "growth at 1 µM", "setting": "[8]", "value": 61, "unit": "%"},
      {"measurement": "growth at 10 µM", "setting": "HOP-92", "value": 55, "unit": "%"},
      {"measurement": "growth at 10 µM", "setting": "RXF 393", "value": 18, "unit": "%"},
      {"measurement": "inhibition of growth at 10 µM", "setting": "CAKI-1", "value": 80.5, "unit": "%"},
      {"measurement": "growth at 1 µM", "setting": "UACC-62", "value": 61, "unit": "%"},
      {"measurement": "growth at 0.1 µM", "setting": "U-251", "value": 97, "unit": "%"},
      {"measurement": "growth at 1 µM", "setting": "HT-29 [9]", "value": 100, "unit": "%"},
      {"measurement": "growth at 1 µM", "setting": "SW-620", "value": 68, "unit": "%"},
      {"measurement": "growth at 1 µM", "setting": "DU-145 [10]", "value": 96, "unit": "%"},
      {"measurement": "growth at 0.01 µM", "setting": "[11]", "value": 95, "unit": "%"},
      {"measurement": "growth at 100 µM", "setting": "SK-OV-3", "value": -7, "unit": "%"},
      {"measurement": "growth at 10 µM", "setting": "HL-60(TB)", "value": -1, "unit": "%"},
      {"measurement": "growth at 10 µM", "setting": "ACHN [12]", "value": 35, "unit": "%"},
      {"measurement": "growth at 1 µM", "setting": "HCT-116", "value": 86, "unit": "%"}
    ]}
  ]
}
